# Assay outcomes deposited in PubChem by several laboratories.
# Only some compounds are listed: those with a hit (about 1.5% of all), similar ones and a draw of the others.
# PP1 counter – counter-screen for PP5 inhibitors: inhibitors of human PP1-alpha; P62136; purified PP1alpha, OMFP fluorescence; inhibition, % at 6.7 µM; actives 0.9% (n = 320,000); AID 2235;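 active = inhibition above the mean inhibition of all tested compounds plus 3 SD, computed separately for each screening campaign, cut at about 15% in these data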
# Target sequence (P62136 whole entry, looked up): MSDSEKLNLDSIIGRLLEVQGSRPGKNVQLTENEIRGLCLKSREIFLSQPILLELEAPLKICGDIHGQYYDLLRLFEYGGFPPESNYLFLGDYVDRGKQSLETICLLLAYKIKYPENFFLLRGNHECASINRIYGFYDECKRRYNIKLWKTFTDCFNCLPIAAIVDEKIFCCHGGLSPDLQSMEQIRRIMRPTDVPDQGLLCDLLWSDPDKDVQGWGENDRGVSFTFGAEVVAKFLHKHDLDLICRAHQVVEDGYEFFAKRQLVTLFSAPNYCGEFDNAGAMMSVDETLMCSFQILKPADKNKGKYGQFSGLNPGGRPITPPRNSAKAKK
# p97 inhibitor – inhibitors of human p97 ATPase; P55072; recombinant p97 ATPase, Kinase-Glo ATP luminescence, 3 h; inhibition, % at 8 µM; actives 0.42% (n = 220,000); in the data active = inhibition above about 15%;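 note: 0% = DMSO vehicle and 100% = wells lacking enzyme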
# PKD1 inh – blocks activity of human protein kinase D1; inhibition, % (concentration not given with the values); PKD1 kinase fluorescence polarization assay; actives 0.056% (n = 200,000); in the data active = inhibition above about 50%
# PP5 primary – blocks human protein phosphatase 5 activity. purified PP5c, OMFP substrate fluorescence. actives 0.18% (n = 320,000). inhibition, % at 6.7 µM. P53041;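 active = inhibition above the campaign's mean inhibition across all tested compounds plus 3 SD, cut at about 9.5% in these data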;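 note: 0% = DMSO only and 100% = 100 µM cantharidin control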
# Hsp70 act – transcriptional activators of Hsp70; activation, % at 10 µM; HeLa Hsp70 promoter luciferase reporter, luminescence; scaled: vehicle 0, proteasome-inhibitor control 100%; actives 0.04% (n = 200,000); AID 1203;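 active = activation above the mean across all tested compounds plus 3 SD, cutoff set per campaign, cut at about 5.5% in these data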;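 note: 100% = MG132 at 30 µM as the positive control and 0% = DMSO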
# RBBP9 inhibitor – blocks human serine hydrolase RBBP9. O75884. recombinant RBBP9, FP-Rh probe fluorescence polarization. inhibition, % at 7.94 µM. actives 0.2% (n = 220,000);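 active = inhibition above the campaign mean of all tested compounds plus 3 SD, cut at about 14% in these data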;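 note: plate controls were DMSO wells with RBBP9 for no effect and wells lacking RBBP9 protein for full effect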
#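 system = RBBP9 protein | input = RBBP9 at 2.5 µM in dispensed solution, before mixing | measured by = fluorescence polarization (mP), excitation 525 nm, emission 598 nm | incubation = enzyme-compound preincubation 30 min, then probe labeling 45 min, 25 °C | buffer or medium = Tris-NaCl-Pluronic buffer, pH 8.0 | compound = single dose 7.94 µM | also added = FP-Rh probe, 375 nM dispensing solution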
# PP1 inh confirm – confirmation of human PP1 phosphatase inhibitors; AID 2358; shares compounds with PP1 counter; actives 52% (n = 1,900); inhibition, % at 6.7 µM; purified PP1alpha, OMFP substrate fluorescence;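 active = mean PP1 inhibition above a set limit taken from the earlier primary screen, cut at about 15% in these data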
# PP5 counter – PP5 phosphatase inhibition, counter-screen for PP1 inhibitors; shares compounds with PP1 counter; purified PP5c, OMFP fluorescence; inhibition, % at 6.7 µM; actives 4% (n = 1,900);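 active = mean PP5 inhibition over triplicate wells above about 9.5% taken from the earlier PP1 screen, limit read from the data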
# * = called active by the depositor; · = no result shown.
SMILES,PP1 counter,p97 inhibitor,PKD1 inh,PP5 primary,Hsp70 act,RBBP9 inhibitor,PP1 inh confirm,PP5 counter
Cc1cccc(/C=N/NC(=O)c2cc(-c3cccnc3)nc3ccccc23)c1,77.7*,1.7,-5.4,1.7,0.4,2.5,-2.0,-1.4
CCCOc1ccc(C2C(C(=O)c3ccc(C)o3)=C(O)C(=O)N2Cc2ccco2)cc1 (stereo unspecified),27.0*,·,·,-2.1,·,·,38.9*,-3.6
CCCCC(=O)NC(c1ccc(C(C)C)cc1)c1ccc2cccnc2c1O (stereo unspecified),22.9*,·,·,-2.2,·,·,20.9*,-6.8
Cc1c(NC(=O)c2cccnc2C(=O)O)cccc1C(=O)O,24.6*,4.4,-1.6,0.5,-0.3,1.6,0.1,3.1
COc1cc(CC(=O)Nc2cc(S(C)(=O)=O)ccc2Cl)cc(OC)c1OC,-4.2,7.0,-5.0,-1.2,-0.3,-6.7,·,·
C#CCOCCOCCOCCNc1nc(N2CCN(C(=O)CCCCCCCCCCNC(=O)[C@H]([C@@H](C)CC)n3cc(CCCCN=C(N)N)nn3)CC2)nc(N2CCN(C(=O)CCCCCCCCCCNC(=O)[C@H](CO)n3cc(CCCCCN)nn3)CC2)n1,73.3*,·,·,11.7*,·,·,45.4*,1.7
Cc1cc(-c2csc(NC(=O)c3ccc(=O)[nH]c3)n2)c(C)n1Cc1ccco1,44.7*,51.4*,·,0.9,·,3.0,33.6*,-0.9
